Measured values: ChEMBL document CHEMBL1137758, “Biphenyl C-cyclopropylalkylamides: New scaffolds for targeting estrogen receptor beta” (Bioorg Med Chem Lett, 2009)
Calls of active or inactive are those of the source. The rule behind the calls is not given here.

Columns and labels:
[1] = Selectivity for ERbeta over ERalpha
[2] = Selectivity for ERalpha over ERbeta
MDA-MB-231 [3] = assay: Growth inhibition of estrogen receptor deficient human MDA-MB-231 cells at 3.2 nM to 50 uM after 72 hrs by MTS assay; assay type: functional, cell-based
In short: (§1)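 Cells were plated at 1×10^3 cells/well in phenol red-free RPMI-1640 with 10% FBS and left to adhere 72 h. Agents were given over 3.2 nM to 50 µM for 72 h. Cell density was read by MTS dye reduction, A490 with A630 background subtracted.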

MDA-MB-231 [4] = assay: Cytotoxicity against estrogen receptor deficient human MDA-MB-231 cells at 25 uM after 72 hrs by MTS assay; assay type: functional, cell-based; in short: as §1
MCF7 [5] = assay: Cytotoxicity against estradiol-stimulated human MCF7 cells expressing ERalpha at 25 uM after 6 days by MTS assay; assay type: functional, cell-based
In short: (§2)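 MCF-7 cells (an earlier passage expressing ERα and ERβ, or the later-passage ATCC variant expressing only ERα) were seeded at 4×10^3 cells/well in phenol red-free RPMI-1640 with 10% charcoal-dextran stripped FBS and left to adhere overnight. […] MTS/PMS read-out was A490 minus A630 after 2 h. Day-0 cells were set to 0% growth and E2-stimulated day-6 growth to 100%.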

MCF7 [6] = assay: Cytotoxicity against estradiol-stimulated human MCF7 cells expressing ERalpha and ERbeta at 25 uM after 6 days by MTS assay; assay type: functional, cell-based; in short: as §2
Estrogen receptor beta [7] = target: T1, Estrogen receptor beta (Homo sapiens, UniProt Q92731); assay: Displacement of fluorescein-labeled estradiol from human recombinant ERbeta by fluorescence polarization assay
In short: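 ER (15 nM) was incubated with Fluormone ES2 (1 nM) and serially diluted compound in DMSO (1% v/v) in duplicate. Polarization was read after 2 h (ex 485/em 530 nm). […] Values are means of three experiments.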

MCF7 [8] = assay: cells; conditions: Homo sapiens, MCF7, 144 h
Estrogen receptor = target: T2, Estrogen receptor (Homo sapiens, UniProt P03372); assay: Displacement of fluorescein-labeled estradiol from human recombinant ERalpha by fluorescence polarization assay
T2 sequence (P03372 whole entry): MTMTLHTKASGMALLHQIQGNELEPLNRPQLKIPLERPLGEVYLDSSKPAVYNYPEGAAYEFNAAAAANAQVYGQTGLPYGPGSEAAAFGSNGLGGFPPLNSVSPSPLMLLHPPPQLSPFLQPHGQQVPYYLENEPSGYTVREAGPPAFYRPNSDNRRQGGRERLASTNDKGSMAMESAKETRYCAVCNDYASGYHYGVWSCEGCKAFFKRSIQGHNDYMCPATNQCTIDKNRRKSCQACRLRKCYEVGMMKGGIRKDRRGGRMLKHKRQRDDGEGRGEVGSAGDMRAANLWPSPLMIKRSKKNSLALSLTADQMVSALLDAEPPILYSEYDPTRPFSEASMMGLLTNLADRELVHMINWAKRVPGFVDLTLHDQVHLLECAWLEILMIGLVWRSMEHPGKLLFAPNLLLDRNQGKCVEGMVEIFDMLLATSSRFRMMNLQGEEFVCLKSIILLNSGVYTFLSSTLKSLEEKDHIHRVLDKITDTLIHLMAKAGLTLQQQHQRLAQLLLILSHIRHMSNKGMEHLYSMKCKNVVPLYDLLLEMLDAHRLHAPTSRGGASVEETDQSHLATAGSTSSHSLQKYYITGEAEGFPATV

MCF7 [9] = assay: cells; conditions: Homo sapiens, MCF7, 144 h; remark: listed apart in the source
Estrogen receptor beta [10] = target: T1, Estrogen receptor beta; assay: Displacement of fluorescein-labeled estradiol from human recombinant ERbeta at 5 uM by fluorescence polarization assay
[11] = target: T3, Estrogen receptor (Homo sapiens) (UniProt P03372); assay: Displacement of fluorescein-labeled estradiol from human recombinant ERalpha at 1 uM by fluorescence polarization assay
T3 sequence (whole entry): T2 sequence (P03372 whole entry)

[12] = target: T3, Estrogen receptor (Homo sapiens); assay: Displacement of fluorescein-labeled estradiol from human recombinant ERalpha at 0.2 uM by fluorescence polarization assay
[13] = target: T3, Estrogen receptor (Homo sapiens); assay: Displacement of fluorescein-labeled estradiol from human recombinant ERalpha at 5 uM by fluorescence polarization assay
Estrogen receptor beta [14] = target: T1, Estrogen receptor beta; assay: Displacement of fluorescein-labeled estradiol from human recombinant ERbeta at 0.2 uM by fluorescence polarization assay
Estrogen receptor beta [15] = target: T1, Estrogen receptor beta; assay: Displacement of fluorescein-labeled estradiol from human recombinant ERbeta at 1 uM by fluorescence polarization assay

T1 sequence (Q92731 whole entry): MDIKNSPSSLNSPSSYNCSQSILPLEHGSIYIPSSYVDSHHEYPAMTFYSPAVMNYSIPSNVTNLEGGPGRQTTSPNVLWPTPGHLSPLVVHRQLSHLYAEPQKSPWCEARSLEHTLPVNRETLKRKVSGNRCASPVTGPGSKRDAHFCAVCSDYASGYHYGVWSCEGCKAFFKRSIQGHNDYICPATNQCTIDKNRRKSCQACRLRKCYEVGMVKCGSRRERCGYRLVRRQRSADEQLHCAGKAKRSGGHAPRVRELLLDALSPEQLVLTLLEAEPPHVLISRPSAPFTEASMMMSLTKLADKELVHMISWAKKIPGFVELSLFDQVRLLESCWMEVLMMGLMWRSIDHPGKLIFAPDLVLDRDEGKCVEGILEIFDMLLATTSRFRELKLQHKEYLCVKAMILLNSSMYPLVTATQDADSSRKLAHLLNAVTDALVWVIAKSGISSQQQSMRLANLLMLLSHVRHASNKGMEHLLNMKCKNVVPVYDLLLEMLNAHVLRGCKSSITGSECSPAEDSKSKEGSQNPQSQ

Row | SMILES | Activity (Estrogen receptor beta [10]) [%] | Activity [11] [%] | Activity [12] [%] | Activity [13] [%] | Activity (Estrogen receptor beta [14]) [%] | Activity (Estrogen receptor beta [15]) [%] | also measured
1 | Cc1cc(-c2ccc(O)c(F)c2)ccc1/C=N/O |  |  |  |  |  |  | fold change (FC) [1]: 43
2 | CCCc1c(-c2ccc(O)cc2)nn(-c2ccc(O)cc2)c1-c1ccc(O)cc1 |  |  |  |  |  |  | fold change (FC) [2]: 410
3 | O=C(c1ccc(OCCN2CCCCC2)cc1)c1c(-c2ccc(O)cc2)sc2cc(O)ccc12 |  |  |  |  |  |  | growth inhibition (GI) (MDA-MB-231 [3]): inactive; Activity (MDA-MB-231 [4]): Active; Activity (MCF7 [5]): Active; Activity (MCF7 [6]): Active
4 | CCCC[C@@H]1C[C@H]1[C@@H](NC(=O)c1ccccc1)c1ccc(-c2ccc(O)cc2)cc1F (relative stereo) |  |  |  |  |  |  | growth inhibition (GI) (MDA-MB-231 [3]): inactive; IC50 (Estrogen receptor beta [7]): 2050 nM; Activity (MDA-MB-231 [4]): Active; GI50 (MCF7 [8]): 4100 nM; Activity (MCF7 [5]): Active; Activity (MCF7 [6]): Active; IC50 (Estrogen receptor; read-out: IC50): > 100000 nM
5 | O/N=C/c1ccc(-c2ccc(O)cc2)cc1F |  |  |  |  |  |  | IC50 (Estrogen receptor beta [7]): 32.3 nM; fold change (FC) [1]: 11; IC50 (Estrogen receptor; read-out: IC50): 795 nM
6 | CCCC[C@@H]1C[C@H]1[C@@H](N)c1ccc(-c2ccc(O)cc2)cc1F.Cl (relative stereo) |  |  |  |  |  |  | growth inhibition (GI) (MDA-MB-231 [3]): inactive; IC50 (Estrogen receptor beta [7]): 15000 nM; Activity (MDA-MB-231 [4]): Active; GI50 (MCF7 [8]): 1200 nM; Activity (MCF7 [5]): Active; GI50 (MCF7 [9]): 51700 nM; Activity (MCF7 [6]): Active; IC50 (Estrogen receptor): Not Active
7 | CCCC[C@@H]1C[C@H]1C(NC(=O)c1ccco1)c1ccc(C(=O)OC)cc1 (single isomer, unassigned) | 15 | 84 | 64 | 89 | 8 | 2 | 
8 | C=C(CCCC)[C@@H](NC(=O)c1ccc(C(F)(F)F)cc1)c1ccccc1 | 3 | 21 | -61 | 27 | -8 | -7 | 
9 | CCCC[C@@H]1C[C@H]1[C@@H](NC(=O)c1ccco1)c1ccc(-c2ccccc2)cc1 | 13 | 57 | 58 | 54 | -2 | 0 | 
10 | CCCC[C@@H]1C[C@H]1[C@@H](NS(=O)(=O)c1cccc2cccnc12)c1ccc(-c2ccccc2)cc1 | 22 | 74 | 52 | 91 | 28 | 18 | 
11 | CCC/C=C(\CCC)[C@@H](NC(=O)c1ccc(-c2ccccc2)cc1)c1ccc(C(=O)OC)cc1 | 4 | 25 | 27 | 27 | -1 | -3 | 
12 | C=C(CCCC)[C@@H](NC(=O)c1cccs1)c1ccccc1 | 8 | 40 | 67 | 54 | -1 | -3 | 
13 | CCC/C=C(\CCC)[C@@H](NS(C)(=O)=O)c1ccccc1 | 17 | 39 | 48 | 56 | -3 | -4 | 
14 | CCC/C=C(\CCC)[C@@H](NP(=O)(c1ccccc1)c1ccccc1)c1ccccc1 | 14 | 25 | 47 | 72 | 6 | 9 | 
15 | C=C(CCCC)[C@@H](NC(=O)c1ccccc1)c1ccccc1 | 9 | 70 | 58 | 67 | 2 | 3 | 
16 | CCC/C=C(\CCC)[C@@H](NS(=O)(=O)c1ccc(C(F)(F)F)cc1)c1ccccc1 | 30 | 74 | 47 | 90 | -1 | 10 | 
17 | CCC/C=C(\CCC)[C@@H](NS(=O)(=O)c1cccs1)c1ccc(C(=O)OC)cc1 | 32 | 33 | 39 | 92 | 5 | 8 | 
